Results on one molecule are retold here after ChEMBL document CHEMBL1122018, “Synthesis and orexigenic activity of some 1-methyl-4-piperidylidene-Substituted pyrrolo[2,1-g][3] benzazepine and dibenzocycloheptene derivatives” (1982).

The structures appear in SMILES notation.

What all share (format): functional
Test [1] has as its system Felis catus. The test can be described thus: Average food consumed at the dose of 0.25 mg/kg (po) using 10 cats per dose level at 60 min (control day/ test day); 31/179. Put shortly: (§1)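 Cats given test compound suspended in 1% methylcellulose, or 1% methylcellulose placebo, by gavage 30 min before a preweighed test meal. Food was offered in surplus for 3 h, and intake was found by reweighing at 30, 60 and 180 min. Ten cats per dose, each dosed no more than once weekly. Test-day intake was compared with the preceding control day by two-tailed paired t test (p < 0.05); values are mean ± SD.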

The test system of test [2] is Felis catus. The test can be described thus: Average food consumed at the dose of 0.50 mg/kg (po) using 10 cats per dose level at 180 min (control day/ test day); 36/188. The note with it: dose 0.5 mg/kg. The essentials: as §1
For test [3], the system named is Felis catus. The test is described as follows: Average food consumed at the dose of 0.50 mg/kg (po) using 10 cats per dose level at 30 min (control day/ test day); 30/147. The note with it: dose 0.5 mg/kg. The essentials: as §1
Test [4] deals with Felis catus. The test is described as follows: Average food consumed at the dose of 0.063 mg/kg (po) using 10 cats per dose level at 60 min (control day/ test day); 18/98.
In test [5] the test system is Felis catus. The test is described as follows: Average food consumed at the dose of 0.063 mg/kg (po) using 10 cats per dose level at 30 min (control day/ test day); 17/57.
Test [6] has as its system Felis catus. The test can be described thus: Average food consumed at the dose of 0.25 mg/kg (po) using 10 cats per dose level at 30 min (control day/ test day); 32/66. Put shortly:
as §1

For test [7], the system named is Felis catus. The test is described as follows: Average food consumed at the dose of 0.50 mg/kg (po) using 10 cats per dose level at 180 min (control day/ test day); 16/141. The note with it: dose 0.5 mg/kg. Put shortly:
as §1

Test [8] deals with Felis catus. The test is described as follows: Average food consumed at the dose of 0.031 mg/kg (po) using 10 cats per dose level at 180 min (control day/ test day); 27/159.
Test [9] concerns Felis catus. The test can be described thus: Average food consumed at the dose of 0.25 mg/kg (po) using 10 cats per dose level at 30 min (control day/ test day); 24/129.
The test system of test [10] is Felis catus. The test can be described thus: Average food consumed at the dose of 0.25 mg/kg (po) using 10 cats per dose level at 60 min (control day/ test day); 31/66. The essentials: as §1
Test [11] has as its system Felis catus. The test can be described thus: Average food consumed at the dose of 0.031 mg/kg (po) using 10 cats per dose level at 30 min (control day/ test day); 20/55.
The subject of test [12] is Felis catus. The test is described as follows: Average food consumed at the dose of 0.50 mg/kg (po) using 10 cats per dose level at 60 min (control day/ test day); 33/124. The note with it: dose 0.5 mg/kg. Put shortly: as §1
Test [13] concerns Felis catus. The test can be described thus: Average food consumed at the dose of 0.25 mg/kg (po) using 10 cats per dose level at 60 min (control day/ test day); 25/109. The essentials:
as §1

In test [14] the test system is Felis catus. The test is described as follows: Average food consumed at the dose of 0.50 mg/kg (po) using 10 cats per dose level at 30 min (control day/ test day); 13/68. The note with it: dose 0.5 mg/kg. Put shortly: as §1
For test [15], the system named is Felis catus. The test is described as follows: Average food consumed at the dose of 0.25 mg/kg (po) using 10 cats per dose level at 180 min (control day/ test day); 41/138.
Test [16] has as its system Felis catus. The test is described as follows: Average food consumed at the dose of 0.031 mg/kg (po) using 10 cats per dose level at 60 min (control day/ test day); 17/79.
Test [17] has as its system Felis catus. The test is described as follows: Average food consumed at the dose of 0.50 mg/kg (po) using 10 cats per dose level at 60 min (control day/ test day); 19/96. The note with it: dose 0.5 mg/kg. Put shortly:
as §1

Test [18] relates to Felis catus. The test can be described thus: Average food consumed at the dose of 0.25 mg/kg (po) using 10 cats per dose level at 180 min (control day/ test day); 30/169.
The subject of test [19] is Felis catus. The test is described as follows: Average food consumed at the dose of 0.25 mg/kg (po) using 10 cats per dose level at 180 min (control day/ test day); 25/236.
Test [20] has as its system Felis catus. The test is described as follows: Average food consumed at the dose of 0.50 mg/kg (po) using 10 cats per dose level at 30 min (control day/ test day); 35/108. The note with it: dose 0.5 mg/kg. Put shortly:
as §1

Test [21] concerns Felis catus. The test can be described thus: Average food consumed at the dose of 0.50 mg/kg (po) using 10 cats per dose level at 180 min (control day/ test day); 34/273. The note with it: dose 0.5 mg/kg. The essentials: as §1
Test [22] concerns Felis catus. The test is described as follows: Average food consumed at the dose of 0.063 mg/kg (po) using 10 cats per dose level at 180 min (control day/ test day); 17/166.
Test [23] relates to Felis catus. The test can be described thus: Average food consumed at the dose of 0.25 mg/kg (po) using 10 cats per dose level at 30 min (control day/ test day); 17/76.
Test [24] deals with Felis catus. The test is described as follows: Average food consumed at the dose of 0.50 mg/kg (po) using 10 cats per dose level at 60 min (control day/ test day); 34/203. The note with it: dose 0.5 mg/kg. The essentials:
as §1

Regarding `CN1CCC(=C2c3ccccc3C=Cc3ccc(C(=O)O)cc32)CC1`, the Average consumed is 147 g in the test on Felis catus [1]; 149 g in the test on Felis catus [2]; 116 g in the test on Felis catus [3]; 94 g with Felis catus [4]; 68 g in the test with Felis catus [5]; 68 g in the test on Felis catus [6]. The Average consumed in the test with Felis catus [7] stood at 125 g; in the test on Felis catus [8], 157 g; with Felis catus [9] it was 108 g; with Felis catus [10] it was 86 g; in the test with Felis catus [11], 68 g; with Felis catus [12], 102 g. In addition, the Average consumed was 90 g in the test on Felis catus [13]; 71 g in the test on Felis catus [14]; 137 g in the test on Felis catus [15]; 95 g in the test with Felis catus [16]; 94 g in the test with Felis catus [17]; 133 g in the test on Felis catus [18]. Further, the Average consumed was found to be 191 g with Felis catus [19]; 72 g in the test with Felis catus [20]; 219 g in the test with Felis catus [21]; 159 g in the test with Felis catus [22]; 62 g in the test on Felis catus [23]; 160 g in the test on Felis catus [24].
